Screening data: PubChem, several laboratories
Shown are actives, neighbours in structure and some others; about 3.4% of the full set was active somewhere.
IMP-1 inhibitor: IMP-1 metallo-beta-lactamase inhibitors, primary screen, biochemical, epi-absorbance readout, Pseudomonas aeruginosa enzyme | metallo-beta-lactamase IMP-1 (Pseudomonas aeruginosa) | purified IMP-1, nitrocefin hydrolysis, epi-absorbance fluorescence | inhibition, % at 5.6 µM | hit rate 0.45% among 290,000 | AID 1556, 2009;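 active means inhibition above the mean plus 3 SD of all compounds in the same screening run, cut at about 4.5% in these data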;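 further: 0% = IMP-1 with DMSO and 100% = DMSO wells lacking enzyme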
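system = purified recombinant IMP-1 beta-lactamase | amount = 0.2 nM IMP-1, as dispensed | medium = HEPES buffer pH 7.1 with ZnSO4 and Brij 35 | times = 25 °C, 15 min preincubation, 25 min reaction | detection = plate fluorescence quenching by hydrolysis product, ex 480/em 530 nm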
CHT block: inhibitors of human choline transporter CHT | High affinity choline transporter 1 (Homo sapiens), Q9GZV3 | CHT-expressing cells, membrane potential dye, choline response; hits give low values | B-score at 10 µM | hit rate 0.86% among 310,000 | AID 488975, 2010;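 active means B-score over 3 SD under the library average, and starting fluorescence ratio not unusually high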;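 further: choline stimulus applied at its EC90 after an EC20 pre-addition; B-score computed on integrated fluorescence ratio after choline addition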
TMEM16A inh: TMEM16A chloride channel inhibitors, primary screen, cell-based, HTS. hit rate 1.2% among 310,000. normalized B-score (activity score, 25-100; higher = stronger inhibition) at 10 µM. Anoctamin-1 (Mus musculus), Q8BHY3. HEK293 TMEM16A/YFP iodide influx fluorescence, ionomycin. AID 588511, 2011;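 active means ratio plate-corrected score three or more library SD toward inhibition, starting fluorescence score within five deviations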;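 further: score derived from kinetic fluorescence span divided by baseline fluorescence per well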
TMEM16A act: TMEM16A chloride channel activators or potentiators, primary screen, cell-based, HTS | Anoctamin-1 (Mus musculus), Q8BHY3 | HEK293 TMEM16A/YFP-H148Q/I152L, iodide quench fluorescence; hits give low values | B-score at 10 µM | hit rate 0.3% among 340,000;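 active means fluorescence-ratio B-score plate-corrected deviation score at least 3 library SD below zero, with starting fluorescence score within 5 deviations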;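 further: channel opened by trigger with iodide after compound preincubation; score built on the fluorescence ratio of max minus min over baseline; more negative score means more quench and so TMEM16A activation or potentiation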
VIM-2 inhibitor: VIM-2 metallo-beta-lactamase inhibitors, primary screen, biochemical, epi-absorbance readout, Pseudomonas aeruginosa enzyme; purified VIM-2, nitrocefin hydrolysis, epi-absorbance fluorescence; inhibition, % at 5.6 µM; hit rate 0.89% among 290,000; AID 1527, 2009;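 active means inhibition above the mean of all tested compounds plus 3 SD, cutoff set per screening run, cut at about 7.5% in these data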;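 further: red hydrolysis product quenches plate fluorescence so inhibitors raise well fluorescence; 0% = enzyme with DMSO and 100% = DMSO without enzyme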
CHT PAM: CHT positive allosteric modulators, primary screen, cell-based, membrane potential dye, choline EC20; hit rate 0.49% among 310,000; AID 488977, 2010; B-score at 10 µM; CHT-expressing cells; hits give high values; LV-AA mutant CHT in HEK293 cells;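 active means initial fluorescence not abnormally high and integrated response B-score, plate-corrected, over 3 SD above library mean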
The depositor's hits bear a star; i = inactive; . = no result shown; ! = not confirmed by another sample.

SMILES	IMP-1 inhibitor	CHT block	TMEM16A inh	TMEM16A act	VIM-2 inhibitor	CHT PAM
CC1(C)CC(=O)C2=C(C1)OC1=C(C(=O)CC(C)(C)C1)C2c1ccc(O)c([N+](=O)[O-])c1	0	i	i	i	1	i
Fc1cccc(Nc2nc3ccccc3n3cnnc23)c1	-1	i	i	i	2	i
COc1ccc2nc(NC(=O)CSc3nnc4n3C(C)(C)Cc3ccccc3-4)sc2c1	-3	i	i	-8*	-3	i
Cc1ccc([N+](=O)[O-])cc1N=Nc1c(-c2ccc([N+](=O)[O-])cc2)[nH]n(C(N)=S)c1=O	-2	.	.	-5.4*	-2	.
Cc1ccc(SCC(=O)N2c3ccccc3Sc3ccccc32)cc1	-4	i	100*	i	-2	i
O=S(=O)(Nc1nc(-c2sccc2Cl)cs1)c1cc(Cl)ccc1Cl	2	i	100*	i	5	i
O=C(NC1CCSc2ccccc21)c1ccc(F)c(S(=O)(=O)N2CCOCC2)c1 (stereo unspecified)	-1	i	i	i	-2	i
c1nc(SSc2ncnc3nc[nH]c23)c2[nH]cnc2n1	.	.	.	i	.	.
Cc1ccc(F)c(NC(=O)/C(C#N)=C(\O)c2ccc(C(C)(C)C)cc2)c1	0	i	25*	i	0	i
CC(C)(C)c1ccc(C(=O)Nc2sc3c(c2C(=O)O)CCC3)cc1	-3	i	100*	i	-3	i
CCCCNc1c(-c2ccc(SC(C)CC)cc2)nc2ccccn12 (stereo unspecified)	.	i	100*	i	.	i
COc1ccc(NS(=O)(=O)c2ccc(C(=O)N3CCN(Cc4ccccc4)CC3)cc2)cc1	0	i	25*	i	-1	i
COc1cc(-c2c(-c3cc(OC)c(OC)c(OC)c3)noc2C)ccc1F	-3	i	i	.	0	i
CCSc1nsc(NC(=O)Nc2cccc(F)c2)n1	-9	i	100*	i	-1	i
Cc1nc2ccccc2cc1C(=O)NCc1ccccc1	.	i	i	i	.	i
COc1ccc(CCNC(=O)c2cc3c(=O)n4ccccc4nc3n(CCCN3CCOCC3)c2=N)cc1	-4	i	i	i	10*	i
CCNC(=S)N1CCC(Cc2ccccc2)CC1	-4	i	i	-4.8*	-3	i
COc1cccc(-c2nn3c(-c4ccccn4)nnc3s2)c1	-2	i	i	i	8.0*	i
O=C(NCCc1ccccc1F)c1cccc2cccnc12	-5	i	i	i	-1	i
CCOc1ccc(OCC)c(S(=O)(=O)NCc2ccccc2)c1	1	i	i	i	-1	i
Cc1ccc(C(=O)NCCCN2CCN(CCCNC(=O)c3ccc(C)cc3)CC2)cc1	.	i	i	i	.	i
C#CCOCCOCCOCCNc1nc(N2CCN(C(=O)CCCCCCCCCCNC(=O)[C@H](CCCCN)n3cc(CCO)nn3)CC2)nc(N2CCN(C(=O)CCCCCCCCCCNC(=O)[C@H](CCCN=C(N)N)n3cc(C[C@@H](C)CC)nn3)CC2)n1	.	i	100*	-22*	.	i
CCCC(=O)NCc1cc(-c2nn(C)c(=O)c3ccccc23)ccc1C	0	i	i	i	3	i
Cc1ccc(N(C)S(=O)(=O)c2ccc(-c3cnc(C4CC4)o3)cc2)cc1	0	i	i	i	-2	6.4*
COc1ccc(-c2nn3c(-c4ccccn4)nnc3s2)cc1OC	-2	i	i	i	12*	i
SMILES	IMP-1 inhibitor	CHT block	TMEM16A inh	TMEM16A act	VIM-2 inhibitor	CHT PAM
CC1(c2ccc(Cl)cc2)NC(=O)N(CN2CCOCC2)C1=O (stereo unspecified)	-5	i	i	i	-3	i
Cc1ccc2c(C)c(C(=O)Nc3c(C)n(C)n(-c4ccccc4)c3=O)oc2c1	-1	i	i	-19*	-1	i
Cc1cc(/C=N/n2cnnc2)c(C)n1-c1ccc(OCc2ccc(Cl)cc2Cl)cc1	-4	i	100*	i	0	i
CCN1CCN(C(=O)c2ccc3c(Cl)c4c(nc3c2)CCCC4)CC1	-1	i	i	i	8.2*	i
Cc1cc(=O)c(C(=O)Nc2cccc(N3CCCC3=O)c2)nn1-c1ccccc1F	.	.	.	-46*	.	.
O=C(O)c1cc(-c2ccc(-c3c(-c4ccc5c(c4)OCO5)noc3-c3ccsc3)cc2)nc2ccccc12	-5	i	100*	i	-2	i
Cc1cccc(C(=O)OCN2C(=O)c3ccccc3C2=O)c1[N+](=O)[O-]	-2	i	i	i	-1	i
Clc1ccc(-c2noc3c2-c2nc(Cc4cccc5ccccc45)sc2CC3)cc1	.	i	i	i	.	i
COc1ccc(S(=O)(=O)N2CCCOC2CNC(=O)C(=O)NCCCn2ccnc2)cc1 (stereo unspecified)	0	i	i	-7.3*	0	i
COCCCn1c(C(=O)NCCC2=CCCCC2)cc2c(=O)n3ccccc3nc21	-3	i	i	i	0	i
COc1cc2c(C(=O)NCCCOC(C)C)cn(CC(C)C)c(=O)c2cc1OC	-2	i	i	i	-3	i
CCN1CCN(Cc2c(O)ccc3c2O/C(=C\c2ccc(C)cc2)C3=O)CC1	2	i	i	i	8.8*	i
Nc1c2c(nc3ccccc13)CCCC2	-1	i	i	i	0	7.6*!
c1ccc2c(Nc3ccc4c(c3)OCCO4)c3c(nc2c1)CCC3	-2	i	i	i	8.2*	i
COc1ccc(CCn2c(=N)c(C(=O)NCc3ccco3)cc3c(=O)n4ccccc4nc32)cc1OC	.	.	.	i	.	.
COc1cc([N+](=O)[O-])ccc1-c1ccc(/C=C2\C(=O)ON=C2c2ccccc2)o1	.	.	.	-5.7*	.	.
Cc1ccc(S(=O)(=O)N2CCN(C(=O)CN3C(=O)c4ccccc4C3=O)CC2)c(C)c1	.	.	.	i	.	.
O=C(Nc1ccc(N2CCOCC2)c(Cl)c1)c1cc2ccccc2o1	0	i	25*	i	-2	i
O=C(N[C@@H](Cc1c[nH]c2ccccc12)C(=O)NC1CC1)c1ccccc1Cl	1	i	i	i	-3	i
CCOc1ccc(NC(=O)CCc2c(C)nn(-c3ccc(N4CCCCC4)nn3)c2C)cc1	-1	i	i	i	-3	i
CCOc1cc(/C=C/C(=O)N(CC)CC(=O)NCc2cccs2)cc(Cl)c1OC	.	i	i	i	.	i
